In ChEMBL document CHEMBL4229382, “Phenylthiazoles with tert-Butyl side chain: Metabolically stable with anti-biofilm activity” (Eur J Med Chem, 2018):
≈ marks a conversion by molar mass, not a printed value. Calls of active or inactive are those of the source. No cut-off for these calls is given here.

Tests used:
[1] = test system: Staphylococcus aureus; assay: Antibacterial activity against methicillin-resistant Staphylococcus aureus 2658 RCMB after 18 hrs by broth microdilution assay; format: functional
How it was run: (§1)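 Broth microdilution: inoculum from 0.5 McFarland suspension diluted to about 5 × 10^5 CFU/mL. Media were cation-adjusted Mueller-Hinton broth for staphylococci, brain heart infusion for E. faecium, and tryptone soya broth for E. faecalis, S. pneumoniae and L. monocytogenes.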

[2] = test system: Staphylococcus aureus; assay: Bactericidal activity against methicillin-resistant Staphylococcus aureus NRS386 incubated fo 18 hrs followed by re-plating on tryptic soy agar plates at 37 degC for 18 hrs by broth microdilution assay; format: functional; settings: NRS386, 18 h
[3] = test system: Staphylococcus aureus; assay: Antibacterial activity against methicillin-sensitive Staphylococcus aureus NRS107 after 18 hrs by broth microdilution assay; format: functional; settings: NRS107, 18 h; how it was run: as §1
[4] = test system: Staphylococcus aureus; assay: Antibacterial activity against methicillin-resistant Staphylococcus aureus NRS123 USA400 assessed as reduction in bacterial growth after 2 to 4 hrs by time kill assay; format: functional, organism-based
How it was run: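 Samples taken at 0, 2, 4, 6, 8, 12 and 24 h were serially diluted in PBS, plated on TSA and incubated ≥18 h for viable CFU/mL. DMSO was the negative control; two independent experiments.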

[5] = test system: Staphylococcus aureus; assay: Antibacterial activity against methicillin-resistant Staphylococcus aureus NRS385 after 18 hrs by broth microdilution assay; format: functional; settings: NRS385, 18 h; how it was run: as §1
[6] = test system: Enterococcus faecalis; assay: Antibacterial activity against vancomycin-resistant Enterococcus faecalis ATCC 51299 after 18 hrs by broth microdilution assay; format: functional; settings: ATCC 51299, 18 h; how it was run: as §1
[7] = test system: Staphylococcus aureus; assay: Bactericidal activity against methicillin-resistant Staphylococcus aureus NRS123 USA400 incubated fo 18 hrs followed by re-plating on tryptic soy agar plates at 37 degC for 18 hrs by broth microdilution assay; format: functional; settings: NRS123 USA400, 18 h
[8] = test system: Staphylococcus aureus; assay: Bactericidal activity against methicillin-resistant Staphylococcus aureus NRS384 USA300 incubated fo 18 hrs followed by re-plating on tryptic soy agar plates at 37 degC for 18 hrs by broth microdilution assay; format: functional; settings: NRS384 USA300, 18 h
[9] = test system: Staphylococcus epidermidis; assay: Bactericidal activity against methicillin-resistant Staphylococcus epidermidis NRS101 incubated fo 18 hrs followed by re-plating on tryptic soy agar plates at 37 degC for 18 hrs by broth microdilution assay; format: functional; settings: NRS101, 18 h
[10] = test system: Staphylococcus aureus; assay: Bactericidal activity against methicillin-resistant Staphylococcus aureus NRS385 incubated fo 18 hrs followed by re-plating on tryptic soy agar plates at 37 degC for 18 hrs by broth microdilution assay; format: functional; settings: NRS385, 18 h
[11] = test system: Listeria monocytogenes; assay: Bactericidal activity against Listeria monocytogenes ATCC 19111 incubated fo 18 hrs followed by re-plating on tryptic soy agar plates at 37 degC for 18 hrs by broth microdilution assay; format: functional; settings: ATCC 19111, 18 h
[12] = test system: Staphylococcus aureus; assay: Antibacterial activity against methicillin-resistant Staphylococcus aureus NRS384 USA300 after 18 hrs by broth microdilution assay; format: functional; settings: NRS384 USA300, 18 h; how it was run: as §1
[13] = test system: Staphylococcus aureus; assay: Antibacterial activity against vancomycin-resistant Staphylococcus aureus VRS12 after 18 hrs by broth microdilution assay; format: functional; settings: VRS12, 18 h; how it was run: as §1
[14] = test system: Staphylococcus aureus; assay: Inhibition of biofilm formation in methicillin-resistant Staphylococcus aureus NRS384 USA300 at 1 time MIC after 24 hrs by crystal violet staining-based spectrophotometric analysis relative to control; set-up: scale not given: the % may be the effect or the level left
[15] = test system: Staphylococcus aureus; assay: Inhibition of biofilm formation in methicillin-resistant Staphylococcus aureus NRS384 USA300 at 2 times MIC after 24 hrs by crystal violet staining-based spectrophotometric analysis relative to control; set-up: scale not given: the % may be the effect or the level left
[16] = test system: Staphylococcus aureus; assay: Bactericidal activity against methicillin-sensitive Staphylococcus aureus ATCC 6538 incubated fo 18 hrs followed by re-plating on tryptic soy agar plates at 37 degC for 18 hrs by broth microdilution assay; format: functional; settings: ATCC 6538, 18 h
[17] = test system: Staphylococcus aureus; assay: Bactericidal activity against vancomycin-resistant Staphylococcus aureus VRS12 incubated fo 18 hrs followed by re-plating on tryptic soy agar plates at 37 degC for 18 hrs by broth microdilution assay; format: functional; settings: VRS12, 18 h
[18] = test system: Staphylococcus aureus; assay: Bactericidal activity against methicillin-resistant Staphylococcus aureus NRS119 incubated fo 18 hrs followed by re-plating on tryptic soy agar plates at 37 degC for 18 hrs by broth microdilution assay; format: functional; settings: NRS119, 18 h
[19] = test system: Staphylococcus aureus; assay: Antibacterial activity against methicillin-resistant Staphylococcus aureus NRS123 USA400 after 18 hrs by broth microdilution assay; format: functional; settings: NRS123 USA400, 18 h; how it was run: as §1
[20] = test system: Staphylococcus aureus; assay: Bactericidal activity against vancomycin-resistant Staphylococcus aureus VRS10 incubated fo 18 hrs followed by re-plating on tryptic soy agar plates at 37 degC for 18 hrs by broth microdilution assay; format: functional; settings: VRS10, 18 h
[21] = test system: Staphylococcus aureus; assay: Bactericidal activity against methicillin-sensitive Staphylococcus aureus NRS107 incubated fo 18 hrs followed by re-plating on tryptic soy agar plates at 37 degC for 18 hrs by broth microdilution assay; format: functional; settings: NRS107, 18 h
[22] = test system: Staphylococcus aureus; assay: Inhibition of biofilm formation in methicillin-resistant Staphylococcus aureus NRS384 USA300 after 24 hrs by crystal violet staining-based spectrophotometric analysis
[23] = test system: Staphylococcus aureus; assay: Antibacterial activity against vancomycin-resistant Staphylococcus aureus VRS10 after 18 hrs by broth microdilution assay; format: functional; settings: VRS10, 18 h; how it was run: as §1
[24] = test system: Caco-2; assay: Cytotoxicity against human Caco2 cells at 32 ug/ml after 2 hrs by MTS assay; format: cell-based; settings: caco-2, 2 h
How it was run: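 Caco-2 cells grown in DMEM with 20% FBS, non-essential amino acids and penicillin-streptomycin, 37 °C, 5% CO2; exposed in triplicate to compounds (16, 32, 64 µg/mL) for 2 h; MTS added, 4 h further incubation, OD490 read; viability as percent of DMSO-treated controls; two independent experiments.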

[25] = test system: Staphylococcus aureus; assay: Antibacterial activity against methicillin-resistant Staphylococcus aureus NRS386 after 18 hrs by broth microdilution assay; format: functional; settings: NRS386, 18 h; how it was run: as §1
[26] = test system: Staphylococcus aureus; assay: Antibacterial activity against methicillin-sensitive Staphylococcus aureus ATCC 6538 after 18 hrs by broth microdilution assay; format: functional; settings: ATCC 6538, 18 h; how it was run: as §1
[27] = test system: Staphylococcus epidermidis; assay: Antibacterial activity against methicillin-resistant Staphylococcus epidermidis NRS101 after 18 hrs by broth microdilution assay; format: functional; settings: NRS101, 18 h; how it was run: as §1
[28] = test system: Staphylococcus aureus; assay: Antibacterial activity against methicillin-resistant Staphylococcus aureus NRS119 after 18 hrs by broth microdilution assay; format: functional; settings: NRS119, 18 h; how it was run: as §1
[29] = test system: Enterococcus faecium; assay: Antibacterial activity against vancomycin-resistant Enterococcus faecium ATCC 700221 after 18 hrs by broth microdilution assay; format: functional; settings: ATCC 700221, 18 h; how it was run: as §1
[30] = test system: Listeria monocytogenes; assay: Antibacterial activity against Listeria monocytogenes ATCC 19111 after 18 hrs by broth microdilution assay; format: functional; settings: ATCC 19111, 18 h
[31] = test system: Enterococcus faecium; assay: Bactericidal activity against vancomycin-resistant Enterococcus faecium ATCC 700221 incubated fo 18 hrs followed by re-plating on tryptic soy agar plates at 37 degC for 18 hrs by broth microdilution assay; settings: ATCC 700221, 18 h

Compound: Cc1nc(-c2ccc(C(C)(C)C)cc2)sc1-c1ccnc(NC(=N)N2CCCC2)n1
- MIC [1]: 50 µg/mL (≈ 119 µM)

Compound: Cc1nc(-c2ccc(C(C)(C)C)cc2)sc1-c1ccnc(NC(=N)N(C)C)n1
- MBC [2]: 8 µg/mL (≈ 20.3 µM)
- MIC [3]: 8 µg/mL (≈ 20.3 µM)
- Activity [4]: Active
- MIC [5]: 8 µg/mL (≈ 20.3 µM)
- MIC [1]: 1.17 µg/mL (≈ 2.97 µM)
- MIC [6]: 8 µg/mL (≈ 20.3 µM)
- MBC [7]: 8 µg/mL (≈ 20.3 µM)
- MBC [8]: 8 µg/mL (≈ 20.3 µM)
- MBC [9]: 8 µg/mL (≈ 20.3 µM)
- MBC [10]: 8 µg/mL (≈ 20.3 µM)
- MBC [11]: 8 µg/mL (≈ 20.3 µM)
- MIC [12]: 8 µg/mL (≈ 20.3 µM)
- MIC [13]: 8 µg/mL (≈ 20.3 µM)
- Activity [14]: 35.5%
- Activity [15]: 48.2%
- MBC [16]: 8 µg/mL (≈ 20.3 µM)
- MBC [17]: 8 µg/mL (≈ 20.3 µM)
- MBC [18]: 8 µg/mL (≈ 20.3 µM)
- MIC [19]: 8 µg/mL (≈ 20.3 µM)
- MBC [20]: 8 µg/mL (≈ 20.3 µM)
- MBC [21]: 8 µg/mL (≈ 20.3 µM)
- inhibition [22]: Dose-dependent effect
- MIC [23]: 8 µg/mL (≈ 20.3 µM)
- Activity [24]: Toxic
- MIC [25]: 8 µg/mL (≈ 20.3 µM)
- MIC [26]: 8 µg/mL (≈ 20.3 µM)
- MIC [27]: 8 µg/mL (≈ 20.3 µM)
- MIC [28]: 8 µg/mL (≈ 20.3 µM)
- MIC [29]: 8 µg/mL (≈ 20.3 µM)
- MIC [30]: 8 µg/mL (≈ 20.3 µM)
- MBC [31]: 16 µg/mL (≈ 40.6 µM)

Compound: CC(=O)NC[C@H]1CN(c2ccc(N3CCOCC3)c(F)c2)C(=O)O1 [LINEZOLID]
- MBC [2]: 64 µg/mL (≈ 190 µM)
- MIC [3]: 1 µg/mL (≈ 2.96 µM)
- MBC [7]: 32 µg/mL (≈ 94.9 µM)
- MBC [8]: 32 µg/mL (≈ 94.9 µM)
- MBC [10]: 16 µg/mL (≈ 47.4 µM)
- MIC [12]: 1 µg/mL (≈ 2.96 µM)
- MIC [13]: 1 µg/mL (≈ 2.96 µM)
- MBC [16]: 16 µg/mL (≈ 47.4 µM)
- MBC [17]: 64 µg/mL (≈ 190 µM)
- MBC [18]: > 64 µg/mL
- MIC [19]: 1 µg/mL (≈ 2.96 µM)
- MBC [20]: 64 µg/mL (≈ 190 µM)
- MBC [21]: 16 µg/mL (≈ 47.4 µM)
- MIC [23]: 1 µg/mL (≈ 2.96 µM)
- MIC [26]: 1 µg/mL (≈ 2.96 µM)

Compound: CCNc1nccc(-c2sc(-c3ccc(C(C)(C)C)cc3)nc2C)n1
- MIC [1]: > 50 µg/mL

Compound: Cc1nc(-c2ccc(C(C)(C)C)cc2)sc1-c1ccnc(NC2CCCC2)n1
- MIC [1]: > 50 µg/mL

Compound: Cc1nc(-c2ccc(C(C)(C)C)cc2)sc1-c1ccnc(N(C)C)n1
- MIC [1]: > 50 µg/mL

Compound: Cc1nc(-c2ccc(C(C)(C)C)cc2)sc1-c1ccnc(N)n1
- MIC [1]: 6.25 µg/mL (≈ 19.3 µM)

Compound: Cc1nc(-c2ccc(C(C)(C)C)cc2)sc1-c1ccnc(N2CC(O)C2)n1
- MIC [1]: 6.25 µg/mL (≈ 16.4 µM)

Compound: Cc1nc(-c2ccc(C(C)(C)C)cc2)sc1-c1ccnc(N2CCCC2)n1
- MIC [1]: > 50 µg/mL

Compound: CNc1nccc(-c2sc(-c3ccc(C(C)(C)C)cc3)nc2C)n1
- MIC [1]: 25 µg/mL (≈ 73.9 µM)

Compound: Cc1nc(-c2ccc(C(C)(C)C)cc2)sc1-c1ccnc(NC(=N)N2CCN(C)CC2)n1
- MIC [1]: 3.12 µg/mL (≈ 6.94 µM)
